Laboratory results: ChEMBL document CHEMBL4138091, “Quinazoline based α1-adrenoreceptor antagonists with potent antiproliferative activity in human prostate cancer cell lines” (Eur J Med Chem, 2017)
Active and inactive are the calls of the source. The rule behind the calls is not given here.

Tests used:
[1] = system: LNCaP; assay: Antiproliferative activity against human LNCAP cells at 0.1 to 50 uM after 120 hrs by MTT assay; type: functional, cell-based
Procedure, shortened: (§1)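 DU-145, PC-3 and LNCaP cells grown in RPMI with 10% fetal calf serum, 37 °C, 5% CO₂; seeded at 5 × 10³ cells/well, exposed to 0.1–50 µM for 120 h. After PBS wash, MTT (5 mg/mL) in PBS 4 h, formazan dissolved in isopropanol, read at 570 nm. Viability as % of untreated; IC50 from at least three independent dose-response curves.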

[2] = system: DU-145; assay: Antiproliferative activity against human DU145 cells at 0.1 to 50 uM after 120 hrs by MTT assay; type: functional, cell-based; procedure, shortened: as §1
[3] = molecular target: T1, Alpha-1D adrenergic receptor (Homo sapiens, UniProt P25100); assay: Displacement of [3H]prazosin from human alpha1D adrenoceptor expressed in CHO cell membranes after 30 mins
T1 sequence (P25100 whole entry): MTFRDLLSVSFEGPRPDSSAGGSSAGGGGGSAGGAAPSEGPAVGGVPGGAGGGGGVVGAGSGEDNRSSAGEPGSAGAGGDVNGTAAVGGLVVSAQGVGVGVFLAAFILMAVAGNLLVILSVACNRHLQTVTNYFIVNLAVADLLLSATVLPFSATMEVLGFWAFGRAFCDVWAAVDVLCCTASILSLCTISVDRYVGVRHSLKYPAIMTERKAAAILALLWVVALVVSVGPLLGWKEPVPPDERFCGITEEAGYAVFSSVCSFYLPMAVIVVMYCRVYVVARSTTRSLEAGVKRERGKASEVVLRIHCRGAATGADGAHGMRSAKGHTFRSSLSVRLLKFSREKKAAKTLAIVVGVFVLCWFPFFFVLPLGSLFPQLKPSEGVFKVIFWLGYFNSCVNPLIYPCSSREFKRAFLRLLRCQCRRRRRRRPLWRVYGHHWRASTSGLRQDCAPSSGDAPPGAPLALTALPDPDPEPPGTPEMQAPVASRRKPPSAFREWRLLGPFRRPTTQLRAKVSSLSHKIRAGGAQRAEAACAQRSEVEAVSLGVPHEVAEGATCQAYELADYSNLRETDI

[4] = molecular target: T2, Alpha-1A adrenergic receptor (Homo sapiens, UniProt P35348); assay: Displacement of [3H]prazosin from human alpha1A adrenoceptor expressed in CHO cell membranes after 30 mins
T2 sequence (P35348 whole entry): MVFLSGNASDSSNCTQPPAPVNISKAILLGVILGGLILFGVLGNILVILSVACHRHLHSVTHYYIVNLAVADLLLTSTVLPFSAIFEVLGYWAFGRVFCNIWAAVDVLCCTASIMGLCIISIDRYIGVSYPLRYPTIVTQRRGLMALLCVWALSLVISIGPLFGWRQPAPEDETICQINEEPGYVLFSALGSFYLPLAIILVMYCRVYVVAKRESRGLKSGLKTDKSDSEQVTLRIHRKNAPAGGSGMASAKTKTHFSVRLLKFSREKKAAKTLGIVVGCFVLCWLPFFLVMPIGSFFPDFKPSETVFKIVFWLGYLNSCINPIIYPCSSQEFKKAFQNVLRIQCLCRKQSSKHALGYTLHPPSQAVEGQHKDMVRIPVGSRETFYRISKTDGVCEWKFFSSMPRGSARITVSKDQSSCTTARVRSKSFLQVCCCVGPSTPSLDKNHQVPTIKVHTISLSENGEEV

[5] = molecular target: T3, Alpha-1B adrenergic receptor (Homo sapiens, UniProt P35368); assay: Displacement of [3H]prazosin from human alpha1B adrenoceptor expressed in CHO cell membranes after 30 mins
T3 sequence (P35368 whole entry): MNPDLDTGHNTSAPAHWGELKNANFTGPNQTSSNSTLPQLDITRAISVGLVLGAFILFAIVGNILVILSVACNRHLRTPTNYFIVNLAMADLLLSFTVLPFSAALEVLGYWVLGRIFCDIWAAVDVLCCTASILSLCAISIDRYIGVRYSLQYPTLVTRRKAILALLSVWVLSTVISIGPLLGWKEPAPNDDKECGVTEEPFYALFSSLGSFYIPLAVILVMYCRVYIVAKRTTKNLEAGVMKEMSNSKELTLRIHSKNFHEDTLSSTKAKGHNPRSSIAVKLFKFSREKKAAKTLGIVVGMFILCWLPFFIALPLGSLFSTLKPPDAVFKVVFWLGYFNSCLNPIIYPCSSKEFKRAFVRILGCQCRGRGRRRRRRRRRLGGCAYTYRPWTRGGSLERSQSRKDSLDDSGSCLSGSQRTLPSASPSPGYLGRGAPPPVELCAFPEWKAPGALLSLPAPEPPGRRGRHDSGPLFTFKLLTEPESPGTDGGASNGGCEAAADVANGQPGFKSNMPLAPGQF

[6] = system: Panel NCI-60 (60 carcinoma cell lines); assay: Antiproliferative activity against human NCI60 cells at 10 uM after 48 hrs by SRB assay; type: functional, cell-based
Procedure, shortened: (§2)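 NCI one-dose screen at 10 µM across 60 human tumour lines, 48 h exposure; growth given relative to no-drug control and to time-zero cell number, so 0–100 means inhibition and below 0 lethality; 100 means no inhibition.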

[7] = system: PC-3; assay: Antiproliferative activity against human PC3 cells at 0.1 to 50 uM after 120 hrs by MTT assay; type: functional, cell-based; procedure, shortened: as §1
[8] = system: DU-145; assay: Antiproliferative activity against human DU145 cells after 120 hrs by MTT assay; type: functional, cell-based; settings: DU-145, 120 h; procedure, shortened: as §1
[9] = system: LNCaP; assay: Induction of apoptosis in human LNCAP cells assessed as increase in DNA fragmentation at 10 uM after 24 hrs by spectrophotometer relative to control; type: functional
Procedure, shortened: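 LNCaP cells seeded at 1 × 10³ cells/well, exposed to compounds (1–10 µM range) for 24 h at 37 °C, 5% CO₂; lysed, supernatant run in Cell Death Detection ELISAplus (biotin anti-histone/peroxidase anti-DNA on streptavidin plate, ABTS substrate 20 min); absorbance 405 nm. DNA fragmentation given as fold increase, treated/untreated absorbance; mean SD of three independent experiments, t-test vs untreated.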

[10] = system: LNCaP; assay: Antiproliferative activity against human LNCAP cells after 120 hrs by MTT assay; type: functional, cell-based; procedure, shortened: as §1
[11] = system: LNCaP; assay: Induction of necrosis in human LNCAP cells assessed as loss of plasma membrane integrity at 1 to 10 uM after 24 hrs by trypan blue staining-based Neubauer hemocytometric method; type: functional, cell-based
Procedure, shortened: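 LNCaP cells seeded at 1 × 10⁶ cells/well, treated 1–10 µM for 24 h at 37 °C, 5% CO₂; scraped into PBS, mixed 1:1 with 0.5% trypan blue, counted on a Neubauer hemocytometer; percentage of stained cells from at least 3 separate counts.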

[12] = system: PC-3; assay: Antiproliferative activity against human PC3 cells after 120 hrs by MTT assay; type: functional, cell-based; settings: PC-3, 120 h; procedure, shortened: as §1
[13] = system: DU-145; assay: Antiproliferative activity against human DU145 cells at 10 uM after 48 hrs by SRB assay relative to control; type: functional; procedure, shortened: as §2
[14] = system: PC-3; assay: Growth inhibition of human PC3 cells at 10 uM after 48 hrs by SRB assay relative to control; type: functional; settings: PC-3, 48 h, read-out: GI; procedure, shortened: as §2
[15] = system: LNCaP; assay: Antioxidant activity in human LNCAP cells assessed as inhibition of t-BuOOH-induced ROS level at 1 to 10 uM after 24 hrs by DCFH-DA dye-based spectrofluorometric analysis; type: functional, cell-based
[16] = species: Homo sapiens; assay: Selectivity ratio of Ki for human alpha1A adrenoceptor to Ki for human alpha1B adrenoceptor
[17] = species: Homo sapiens; assay: Selectivity ratio of Ki for human alpha1D adrenoceptor to Ki for human alpha1B adrenoceptor
[18] = Selectivity index, ratio of cytotoxic concentration for HGF cells to IC10 for human LNCAP cells; type: toxicity; settings: HGF cells and LNCAP cells, read-out: Selectivity Index
[19] = system: LNCaP; assay: Induction of apoptosis in human LNCAP cells assessed as increase in DNA fragmentation at 1 to 10 uM after 24 hrs by spectrophotometer relative to control; type: functional
Procedure, shortened: (§3)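 LNCaP cells seeded at 1 × 10³ cells/well, treated 1–10 µM for 24 h at 37 °C, 5% CO₂; lysed 30 min, centrifuged, supernatant ELISA with biotin anti-histone and peroxidase anti-DNA antibodies on streptavidin plate, ABTS 20 min, read 405 nm. Fold increase = treated/untreated absorbance; mean ± SD, three independent experiments.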

[20] = system: LNCaP; assay: Antioxidant activity in human LNCAP cells assessed as inhibition of t-BuOOH-induced ROS level after 30 mins by DCFH-DA dye-based spectrofluorometric analysis; type: functional, cell-based
[21] = system: LNCaP; assay: Antioxidant activity in human LNCAP cells assessed as inhibition of t-BuOOH-induced ROS level at 1 to 10 uM after 30 mins by DCFH-DA dye-based spectrofluorometric analysis relative to control; type: functional
[22] = system: LNCaP; assay: Prooxidant activity in human LNCAP cells assessed as increase in depletion of intercellular GSH level at 1 to 10 uM after 24 hrs by MCB dye-based spectrofluorometric analysis; type: functional, cell-based
Procedure, shortened: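 LNCaP cells seeded at 2 × 10⁴ cells/well, treated 1–10 µM for 24 h at 37 °C, 5% CO₂; washed, 50 µM monochlorobimane in PBS 30 min at 37 °C, fluorescence read at excitation 360 nm, emission 465 nm; arbitrary fluorescence units; mean ± SD, three independent experiments.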

[23] = system: LNCaP; assay: Induction of ROS generation in human LNCAP cells at 1 to 10 uM after 24 hrs by DCFH-DA dye-based spectrofluorometric analysis relative to control; type: functional
Procedure, shortened: (§4)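 LNCaP cells seeded at 2 × 10⁴ cells/well, exposed to compounds (1–10 µM) for 24 h; then loaded with 5 µM DCFH-DA in PBS, 37 °C, 5% CO₂, 30 min, washed, fluorescence read (excitation 485 nm). Antioxidant lines involve t-BuOOH challenge. Output as fold increase of intracellular ROS over untreated; mean ± SD, three independent experiments.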

[24] = Selectivity index, ratio of cytotoxic concentration for HGF cells to IC50 for human LNCAP cells; type: toxicity; settings: HGF cells and LNCAP cells, read-out: Selectivity Index
[25] = system: LNCaP; assay: Induction of apoptosis in human LNCAP cells assessed as increase in DNA fragmentation after 24 hrs by spectrophotometer; type: functional, cell-based; procedure, shortened: as §3
[26] = system: LNCaP; assay: Induction of ROS generation in human LNCAP cells after 24 hrs by DCFH-DA dye-based spectrofluorometric analysis; type: functional, cell-based; procedure, shortened: as §4

| Ki [3] [nM] | Ki [4] [nM] | Ki [5] [nM] | SMILES | Activity [1] | Activity [2] | Activity [6] | Activity [7] | also measured |
| --- | --- | --- | --- | --- | --- | --- | --- | --- |
| 13.2 | 33.1 | 7.41 | COc1cc2nc(N3CCC[C@H](NC(=O)[C@@H]4COc5ccccc5O4)C3)nc(N)c2cc1OC | inactive | inactive | inactive | inactive |  |
| 102 | > 1000 | 178 | COc1cc2nc(N3CCC[C@@H](N)C3)nc(N)c2cc1OC |  |  |  |  |  |
|  |  |  | COc1cc2nc(N3CCN(C(=O)C4COc5ccccc5O4)CC3)nc(N)c2cc1OC (centres undefined) [DOXAZOSIN] |  |  |  |  | IC50 [8]: 30.6 µM; fold change (FC) [9]: 2.2; IC50 [10]: 10.5 µM; Activity [11]: inactive; IC50 [12]: 12.1 µM |
| 33.9 | 120 | 25.1 | COc1cc2nc(N3CCC[C@@H](NC4=CC(=O)c5ccccc5C4=O)C3)nc(N)c2cc1OC |  |  | Active |  | Activity [13]: 54%; IC50 [8]: 17.8 µM; IC50 [10]: 5.78 µM; inhibition of growth at 10 µM [14]: 45.5%; IC50 [12]: 18.6 µM |
| > 1000 | > 1000 | 316 | COc1cc2nc(N3CCC[C@@H](NC(=O)[C@@H]4COc5ccccc5O4)C3)nc(N)c2cc1OC |  |  |  |  |  |
| 2.14 | 7.08 | 0.525 | COc1cc2nc(N3CCC[C@H](NC4=CC(=O)c5ccccc5C4=O)C3)nc(N)c2cc1OC |  |  | Active |  | Activity [13]: 54%; inhibition [15]: inactive; IC50 [8]: 18.5 µM; Ratio Ki [16]: 13; Ratio Ki [17]: 4; selectivity ratio [18]: 9.1; fold change (FC) [19]: 9.9; IC50 [10]: 6.32 µM; inhibition of growth at 10 µM [14]: 77%; inhibition [20]: Dose-dependent effect; inhibition (INH) [21]: 34%; Activity [22]: Active; Activity [23]: 56%; Activity [11]: inactive; selectivity ratio [24]: 4.7; IC50 [12]: 18.2 µM; Activity [25]: Dose-dependent effect; Activity [26]: Dose-dependent effect |
| 295 | > 1000 | 46.8 | COc1cc2nc(N3CCC[C@@H](NC(=O)[C@H]4COc5ccccc5O4)C3)nc(N)c2cc1OC |  |  |  |  |  |
| 28.2 | 191 | 55 | COc1cc2nc(N3CCC[C@H](N)C3)nc(N)c2cc1OC | inactive | inactive | inactive | inactive | Activity [19]: inactive; inhibition [21]: inactive; Activity [22]: inactive; Activity [11]: inactive |
| 37.2 | 110 | 42.7 | COc1cc2nc(N3CCC[C@@H](NC(=O)c4ccco4)C3)nc(N)c2cc1OC | inactive | inactive | inactive | inactive |  |
| 0.331 | 0.631 | 0.282 | COc1cc2nc(N3CCC[C@H](NC(=O)c4ccco4)C3)nc(N)c2cc1OC | inactive | inactive | inactive | inactive |  |
| 49 | 18.2 | 63.1 | COc1cc2nc(N3CCC[C@H](NC(=O)[C@H]4COc5ccccc5O4)C3)nc(N)c2cc1OC | inactive | inactive | inactive | inactive |  |
